Screening data deposited in PubChem by several laboratories.
OX1R antag-1: antagonists of human orexin 1 receptor (OX1R) | AID 485270, 2010 | Orexin/Hypocretin receptor type 1 (Homo sapiens), O43613 | OX1R-expressing cells, FRET antagonist read-out | 330,000 compounds, 1.8% hits | inhibition, % at 6.6 µM; in the data active = inhibition mostly above about 38%, no sharp cut-off; inactive = mostly below about 40%
OX1R antag-2: OX1R (HCRTR1) antagonists, primary screen, fluorescence, CHO/OX1R cells, Fluo-8 calcium, orexin A; 330,000 compounds, 0.43% hits; Fluo-8 calcium fluorescence; inhibition, % at 5 µM;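 active = inhibition above its plate's threshold, mean inhibition of all tested compounds on the plate plus 3 SD, cut at about 37% in these data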
TAAR1 agonist: human TAAR1 agonists, primary screen, Fluo-8 calcium fluorescence, CHO RD-HGA16 cells. Trace amine-associated receptor 1 (Homo sapiens), Q96RJ0. vehicle wells 0%, saturating PEA agonist 100%. activation, % at 3 µM. 360,000 compounds, 0.99% hits;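 active = activation above the mean activation of all test compounds in the run plus 3 SD, cut at about 38% in these data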
Target sequence (Q96RJ0 whole entry, looked up): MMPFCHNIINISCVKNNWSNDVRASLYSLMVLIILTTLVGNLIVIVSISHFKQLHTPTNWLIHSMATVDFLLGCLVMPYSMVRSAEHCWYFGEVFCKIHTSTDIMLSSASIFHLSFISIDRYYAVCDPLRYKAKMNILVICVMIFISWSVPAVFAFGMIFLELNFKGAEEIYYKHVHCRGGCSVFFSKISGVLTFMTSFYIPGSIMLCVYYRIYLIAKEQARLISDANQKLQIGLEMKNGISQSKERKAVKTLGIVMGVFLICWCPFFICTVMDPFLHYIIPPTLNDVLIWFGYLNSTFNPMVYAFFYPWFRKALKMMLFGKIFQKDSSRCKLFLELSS
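System: CHO RD-HGA16 cells carrying human TAAR1 plus Gα16; Incubation: 17-24 h seeding, 75 min 37 °C dye, 30 min RT; Measured by: Fluo-8 fluorescence, 5 s baseline then 140 s kinetic read; Control set: DMSO and PEA EC100; Replication: single well for each compound.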
CHO parental Ca: ATP-evoked calcium signal inhibitors, parental CHO, primary screen, counter-screen for OX1R antagonist project, cell-based, fluorescence, Fluo-8 calcium dye; parental CHO-K1, ATP-induced calcium, Fluo-8 fluorescence; 330,000 compounds, 0.63% hits; inhibition, % at 5.6 µM;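 active = inhibition above that plate's mean sample inhibition plus 3 SD, cut at about 26% in these data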
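Material: Parental CHO cells | Reagent: ATP | Compound dosing: Single nominal dose of 5.6 µM per compound | Detection: Intracellular calcium via Fluo-8 no-wash fluorescent dye | Read-out: % inhibition of ATP-induced calcium mobilization | Benchmarks: Low control ATP plus DMSO, high control DMSO only | Replicates: Singlicate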
TAAR1 antag: human TAAR1 antagonists, primary screen, Fluo-8 calcium fluorescence, CHO RD-HGA16 cells. 360,000 compounds, 1.5% hits. Trace amine-associated receptor 1 (Homo sapiens), Q96RJ0. antagonist. inhibition, % at 3 µM;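 active = inhibition above a per-plate cutoff, the mean inhibition of test compounds on that plate plus 3 SD, cut at about 49% in these data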
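Test system – hTAAR1-expressing CHO RD-HGA16 cells, Gα16-coupled · Also added – β-PEA at EC80 concentration, post-compound challenge · Compound – 3 µM, single point · Incubation – dye loading 75 min at 37 °C, then 30 min room temperature · Measured by – Fluo-8 intracellular calcium dye fluorescence, real-time kinetic reads · Benchmarks – vehicle and agonist controls · Replicates – singlicate, one well per test compound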
NTR1 ag: agonists of human NTR1, primary screen, imaging, U2OS cells, beta-arrestin-GFP, high content | Neurotensin receptor type 1 (Homo sapiens), P30989 | AID 493036, 2011 | NTR1-U2OS beta-arrestin-GFP spot imaging, agonist mode | activation, % at 20 µM | 330,000 compounds, 0.17% hits;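 active = activation at or above 40% of the spot to cytoplasm intensity ratio, with at least 20 cells analyzed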
TAAR1 ag confirm: human TAAR1 agonists, retest of hits, confirmation, Fluo-8 calcium fluorescence, CHO RD-HGA16 cells; shares compounds with TAAR1 agonist; scaled: DMSO 0%, maximal phenethylamine 100%; 2,400 compounds, 82% hits; activation, % at 3 µM; AID 651783, 2012;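 active = activation above a cutoff set at the run's mean compound activation plus 3 SD, cut at about 39% in these data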
Ga16 ag counter: nonselective calcium mobilization agonists, CHO-Ga16 cells, counter-screen for hTAAR1 agonist project, cell-based, fluorescence, CHO-Ga16 parental line; shares compounds with TAAR1 agonist; Fluo-8 calcium fluorescence; normalized to maximal ATP response, DMSO zero; activation, % at 3 µM; 2,400 compounds, 50% hits;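 active = activation above the run cutoff, the mean activation over all tested wells plus 3 SD, cut at about 12% in these data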
TAAR1 desens: TAAR1 desensitization by agonist hits, confirmation, counter-screen for TAAR1 agonist project, cell-based, fluorescence, tachyphylaxis | shares compounds with TAAR1 agonist | CHO RD-HGA16 hTAAR1, Fluo-8 calcium, beta-PEA response inhibition | inhibition, % at 3 µM | 2,400 compounds, 46% hits | AID 651951, 2012;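 active = inhibition above the run cutoff, the mean inhibition of all test compounds plus 3 SD, cut at about 49% in these data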;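 also: beta-PEA stimulus applied at its EC80; loss of beta-PEA calcium signal after compound pretreatment read as receptor desensitization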
Ga16 antag count: inhibition of ATP-evoked calcium response in CHO-Ga16 cells, counter-screen for TAAR1 agonist project, cell-based, fluorescence; inhibition, % at 3 µM; 2,400 compounds, 39% hits; CHO-Ga16 ATP-induced calcium, Fluo-8 fluorescence; shares compounds with TAAR1 agonist;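 active = inhibition above the plate's mean compound inhibition plus 3 SD, computed per plate, cut at about 22% in these data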
Of the large screens only hits and unclear results are named; the others gave an inactive call (follow-up assays come after a bar, where shown). Shown are actives, neighbours in structure and some others; about 4% of the full set was active somewhere.

CCCCCn1c(=NC(C)=O)c(C#N)cc2c(=O)n3ccccc3nc21	none
CC1CCN(c2ccc3c(c2)S(=O)(=O)c2cccc(C(=O)NCc4cccc(F)c4)c2C3=O)CC1	TAAR1 agonist 67.1, TAAR1 antag 91.4 | TAAR1 ag confirm inactive | Ga16 ag counter 35.7 | TAAR1 desens 59.8 | Ga16 antag count 62.5
O=C(CN1C(=O)/C(=C/c2ccccc2)Sc2ccccc21)NCCCN1CCOCC1	none
Cc1ccccc1C(=O)NCC(=O)OC(C)C(=O)Nc1cccc(S(=O)(=O)N2CCOCC2)c1 (stereo unspecified)	none
COc1cc(/C=C2/C(=O)c3cccc([N+](=O)[O-])c3C2=O)c(Br)cc1O	TAAR1 agonist 50 (no result: NTR1 ag) | TAAR1 ag confirm inactive | Ga16 ag counter 28 | TAAR1 desens inactive | Ga16 antag count 46
O=C(NCCN1C(=O)S/C(=C/c2cccnc2)C1=O)c1ccc(S(=O)(=O)N2CCCC2)cc1	none (no result: OX1R antag-1, OX1R antag-2, CHO parental Ca, NTR1 ag)
CCN1CCc2c(OCC(=O)Nc3ccccc3)cccc2C1=O	none
CC1CCN(c2ncnc3c2cnn3Cc2ccc(Cl)cc2)CC1	TAAR1 agonist 50.9 | TAAR1 ag confirm 37.8 | Ga16 ag counter 20.1 | TAAR1 desens inactive | Ga16 antag count inactive
C=C(CN(C)C)C(=O)c1ccc2c(c1)OCO2	none (no result: OX1R antag-1, OX1R antag-2, CHO parental Ca, NTR1 ag)
COc1ccc(C(CCN2CCOCC2)c2c(O)cc(OC)cc2OC)cc1 (stereo unspecified)	none
Cc1cc(N/N=C/c2ccc(O)cc2O)nc(N2CCOCC2)n1	none (no result: TAAR1 agonist, TAAR1 antag) | Ga16 ag counter inactive | Ga16 antag count inactive
Cc1ccsc1/C=N/NC(=O)Cn1cnc2ccccc21	TAAR1 agonist 56 | TAAR1 ag confirm 61 | Ga16 ag counter inactive | TAAR1 desens inactive | Ga16 antag count inactive
CC(=O)NS(=O)(=O)c1ccc(NS(=O)(=O)c2ccccc2[N+](=O)[O-])cc1	none
FC(F)Sc1ccc(NC(=S)N2CCN(c3ccccn3)CC2)cc1	none (no result: OX1R antag-1, OX1R antag-2, CHO parental Ca)
CCCCCCn1c(=O)[nH]c2nc3cc(N)ccc3nc2c1=O	OX1R antag-2 75.3, TAAR1 agonist 118.3, CHO parental Ca 51.4, TAAR1 antag 56.6 (no result: NTR1 ag) | TAAR1 ag confirm 95.2 | Ga16 ag counter 96.2 | TAAR1 desens 67.7 | Ga16 antag count 66.5
NCCCCCc1nnc(SCc2ccc(Cl)c(Cl)c2)o1	TAAR1 agonist 49.9 | TAAR1 ag confirm 62.4 | Ga16 ag counter inactive | TAAR1 desens inactive | Ga16 antag count inactive
CCOC(=O)c1ccc(Nc2ncnc3ccccc23)cc1	none
COc1ccc2[nH]c(=O)c(CN(CCc3ccccc3)Cc3nnnn3CC3CCCO3)cc2c1 (stereo unspecified)	TAAR1 agonist 84.5, TAAR1 antag 72.4 | TAAR1 ag confirm 87.9 | Ga16 ag counter inactive | TAAR1 desens 81.3 | Ga16 antag count 24.9
CCOc1ccccc1N1CCN(Cc2cccc(OC)c2OC)CC1	none
CN1/C(=C\C=C2/SC(=S)NC2=O)C(C)(C)c2ccccc21	OX1R antag-2 99, TAAR1 agonist 289, CHO parental Ca 95, TAAR1 antag 109 | TAAR1 ag confirm 70 | Ga16 ag counter 85 | TAAR1 desens 85 | Ga16 antag count 86
CCOC(=O)c1cc(NC(=O)c2cc(C)on2)cc(C(=O)OCC)c1	TAAR1 agonist 44.0 | TAAR1 ag confirm inactive | Ga16 ag counter inactive | TAAR1 desens inactive | Ga16 antag count inactive
